{"data": "Experimental data from different studies", "STK32A": "Serine/threonine-protein kinase 32A (STK32A, Homo sapiens, UniProt Q8WU08)", "ache": "Acetylcholinesterase (ache, Electrophorus electricus, UniProt O42275)", "STK17B": "Serine/threonine-protein kinase 17B (STK17B, Homo sapiens, UniProt O94768)", "S1PR1": "Sphingosine 1-phosphate receptor 1 (S1PR1, Homo sapiens, UniProt P21453)", "note": "Protocols differ between the studies behind these lines."}
{"SMILES": "Cn1c2c(c3ccc(Cl)c(Cl)c31)C(C#N)C1(CCOCC1)NC2=O (centres unmarked)", "target": "STK32A", "test": "thermal stability, DSF", "setting": "10 µM", "measurement": "ΔTm", "result": "-0.3 °C"}
{"SMILES": "COc1cc2c(cc1OC)C(=O)N(CC1CCN(Cc3ccccn3)CC1)C2", "target": "ache", "test": "enzyme activity, inhibitor", "setting": "1 µM", "measurement": "inhibition", "result": "8.01%"}
{"SMILES": "CC(C)(C)c1nc(-c2cccc(NS(=O)(=O)c3c(F)cccc3F)c2F)c(-c2ccnc(N)n2)s1", "target": "Mitogen-activated protein kinase kinase kinase 21 (MAP3K21, Homo sapiens, UniProt Q5TCX8)", "test": "enzyme activity, inhibitor, radiometric", "setting": "1 µM", "measurement": "remaining activity", "result": "92%"}
{"SMILES": "c1cc(CN2CCOCC2)cc(Nc2ncc(C3CC3)c(NCCc3c[nH]cn3)n2)c1", "target": "STK17B", "test": "enzyme activity, inhibitor, radiometric", "setting": "1 µM", "measurement": "remaining activity", "result": "14%"}
{"SMILES": "CC(C)(C)c1nc2c(s1)c1nc(N)ncc1c1ccc(NS(=O)(=O)c3c(F)cccc3F)c(F)c12", "target": "Ribosomal protein S6 kinase beta-2 (RPS6KB2, Homo sapiens, UniProt Q9UBS0)", "test": "enzyme activity, inhibitor, radiometric", "setting": "1 µM", "measurement": "remaining activity", "result": "90%"}
{"SMILES": "COc1cc2c(cc1OC)C(=O)N(Cc1ccc(-c3cccs3)nc1)C2", "target": "ache", "test": "enzyme activity, inhibitor", "setting": "1 µM", "measurement": "inhibition", "result": "-4.2%"}
{"SMILES": "COC(=O)C(C)Oc1ccc2c(C)cc(=O)oc2c1 (centres unmarked)", "target": "Aldehyde dehydrogenase 1A1 (ALDH1A1, Homo sapiens, UniProt P00352, N121S)", "test": "enzyme activity, inhibitor, absorbance", "setting": "10 µM", "measurement": "remaining activity", "result": "82.8%"}
{"SMILES": "Cn1c2c(c3ccc(Cl)c(Cl)c31)C(C#N)C(C)(C)NC2=O (centres unmarked)", "target": "STK32A", "test": "thermal stability, DSF", "setting": "10 µM", "measurement": "ΔTm", "result": "-0.1 °C"}
{"SMILES": "O=C(NCCCNc1nc(Nc2cccc(CN3CCOCC3)c2)ncc1C1CC1)C1CCC1", "target": "STK17B", "test": "enzyme activity, inhibitor, radiometric", "setting": "1 µM", "measurement": "remaining activity", "result": "7%"}
{"SMILES": "COc1cc2c(cc1OC)C(=O)N(Cc1nccc3ccccc13)C2", "target": "ache", "test": "enzyme activity, inhibitor", "setting": "1 µM", "measurement": "inhibition", "result": "-0.79%"}
{"SMILES": "O=C(Nc1cccc(Nc2ncc(Br)c(NCCc3cnc[nH]3)n2)c1)N1CCCC1", "target": "STK17B", "test": "enzyme activity, inhibitor, radiometric", "setting": "1 µM", "measurement": "remaining activity", "result": "1%"}
{"SMILES": "Cn1c2c(c3ccc(Cl)c(Cl)c31)C(C#N)C1(CCCC1)NC2=O (centres unmarked)", "target": "STK32A", "test": "thermal stability, DSF", "setting": "10 µM", "measurement": "ΔTm", "result": "-0.2 °C"}
{"SMILES": "COc1cc2c(cc1OC)C(=O)N(CC1CCN(Cc3cccc(C#N)c3)CC1)C2", "target": "ache", "test": "enzyme activity, inhibitor", "setting": "1 µM", "measurement": "inhibition", "result": "4.99%"}
{"SMILES": "O=C(NCCCNc1ccnc(Nc2cccc(NC(=O)N3CCCC3)c2)n1)C1CCC1", "target": "STK17B", "test": "enzyme activity, inhibitor, radiometric", "setting": "1 µM", "measurement": "remaining activity", "result": "17%"}
{"SMILES": "CC/C=C\\C/C=C\\C/C=C\\C/C=C\\C/C=C\\C/C=C\\CCC(=O)O", "target": "Polyunsaturated fatty acid lipoxygenase ALOX15 (ALOX15, Homo sapiens, UniProt P16050)", "test": "enzyme activity, substrate, absorbance", "measurement": "Km", "result": "6.7 µM"}
{"SMILES": "COc1ccc2[nH]cc(CCN3Cc4cc(OC)c(OC)cc4C3=O)c2c1", "target": "ache", "test": "enzyme activity, inhibitor", "setting": "1 µM", "measurement": "inhibition", "result": "3.28%"}
{"SMILES": "FC(F)(F)Oc1cccc(-c2cnc3ccc(-c4ccncc4)nn23)c1", "target": "Mitogen-activated protein kinase kinase kinase kinase 3 (MAP4K3, Homo sapiens, UniProt Q8IVH8)", "test": "enzyme activity, inhibitor, radiometric", "setting": "5 µM", "measurement": "activity vs control", "result": "39%"}
{"SMILES": "CCc1cc(-c2noc(-c3cc(OC)nc(C4CCCC4)c3)n2)cc(C)c1OC[C@@H](O)CO", "target": "S1PR1", "test": "calcium signal, agonist, fluorescence", "test system": "HUVEC", "measurement": "Emax", "result": "37%"}
{"SMILES": "N#Cc1ccc(/C=C/CN(CC[C@H](N)C(=O)O)C[C@H]2O[C@@H](n3cnc4c(N)ncnc43)[C@H](O)[C@@H]2O)cc1", "target": "Histone-arginine methyltransferase CARM1 (CARM1, Homo sapiens, UniProt Q86X55)", "test": "enzyme activity, inhibitor", "setting": "1 µM", "measurement": "activity vs control", "result": "100%"}
{"SMILES": "Cc1nn(CC(F)(F)F)cc1Nc1ncc(Br)c(NCc2ccc(S(N)(=O)=O)cc2)n1", "target": "STK17B", "test": "enzyme activity, inhibitor, radiometric", "setting": "1 µM", "measurement": "remaining activity", "result": "47%"}
{"SMILES": "O[C@@H]1[C@H](O)CO[C@H]1n1cnc2c(NCc3cccc(Cl)c3)ncnc21", "target": "Adenosine receptor A1 (ADORA1, Homo sapiens, UniProt P30542)", "test": "ligand displacement, radioligand", "setting": "10 µM, cell membranes", "measurement": "inhibition", "result": "35%"}
{"SMILES": "O=C(NCCCNc1nc(Nc2cccc(NC(=O)N3CCCC3)c2)ncc1Br)C1CCC1", "target": "STK17B", "test": "enzyme activity, inhibitor, radiometric", "setting": "1 µM", "measurement": "remaining activity", "result": "0%"}
{"SMILES": "COc1cc2c(cc1OC)C(=O)N(Cc1n[nH]c3ccccc13)C2", "target": "ache", "test": "enzyme activity, inhibitor", "setting": "1 µM", "measurement": "inhibition", "result": "5.12%"}
{"SMILES": "CCc1cc(/C(C)=N/OCc2ccc(C3CCCCC3)c(C(F)(F)F)c2)ccc1CN1CC(C(=O)O)C1", "target": "S1PR1", "test": "calcium signal, agonist, fluorescence", "test system": "HUVEC", "measurement": "Emax", "result": "85%"}
{"SMILES": "Cc1nn(CC(F)(F)F)cc1Nc1ncc(C2CC2)c(NCCCNC(=O)C2CCC2)n1", "target": "STK17B", "test": "enzyme activity, inhibitor, radiometric", "setting": "1 µM", "measurement": "remaining activity", "result": "13%"}
{"SMILES": "COc1cc2c(cc1OC)C(=O)N(Cc1cnc3c(c1)OCCN3C)C2", "target": "ache", "test": "enzyme activity, inhibitor", "setting": "1 µM", "measurement": "inhibition", "result": "1.71%"}
